Screens: PubChem, several laboratories
TLR9-MyD88 block – TLR9-MyD88 interaction inhibition; 340,000 compounds, 0.21% hits; inhibition, % at 4.98 µM; AID 504734; CHO BLA complementation TLR9-MyD88, CCF4 FRET ratio;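 active = inhibition above the mean over all tested compounds plus 3 SD, cut at about 21% in these data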
CHOP inhibitor – blocks CHOP induction under ER stress; CHO-K1 CHOP-promoter luciferase, tunicamycin-induced, 15-18 h; inhibition, % at 10 µM; 220,000 compounds, 3.8% hits; AID 2732;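 active = compounds that reduced the stress-induced luciferase reporter signal by more than about 70% of percent inhibition, limit read from the data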
TLR4 MyD88 comp – blocks binding of human TLR4 to MyD88 | O00206+Q99836 | HeLa CL3-4 TLR4/MyD88 BLA complementation, FRET ratio | inhibition, % at 8.4 µM | 200,000 compounds, 0.18% hits | AID 861; in the data active = inhibition above about 25%
NOD2-RIPK2 inh – NOD2-RIPK2 protein interaction inhibition; CHO BLA complementation NOD2-RIPK2, CCF4 ratio; inhibition, % at 4.98 µM; 360,000 compounds, 0.38% hits; in the data active = inhibition above about 21%
XBP1 UPR activ – activators of adaptive arm of unfolded protein response (XBP1); CHO-XBP1 luciferase reporter, IRE1-XBP1 UPR activation, luminescence; percent of tunicamycin response, DMSO as zero; activation, % at 20 µM; 330,000 compounds, 0.33% hits;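 active = versus positive control, 20 µM dose yields 30% or more activation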
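Material: IRE1-XBP1 luciferase reporter CHO line / Quantity: one thousand reporter cells per well / Buffer or medium: F12 with 10% serum / Compound: 20 µM single concentration, DMSO 1% / Times: 6 h treatment, 37 °C / Detection: Steady-Glo luciferase glow luminescence, 10 min after reagent addition / Benchmarks: tunicamycin high, DMSO low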
CHOP UPR activ – apoptotic UPR (CHOP) activation | CHO-CHOP luciferase reporter, luminescence; percent of tunicamycin response over DMSO baseline | activation, % at 10 µM | 330,000 compounds, 0.34% hits | AID 449763;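 active = at 10 µM dose, activation of 40% or more, normalized to positive control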
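Material: CHO-CHOP cells, stable luciferase reporter of PERK-eIF2a-CHOP signalling; quantity: 500 reporter cells seeded per well; buffer or medium: F12 medium containing 10% fetal bovine serum; compound: one dose, 10 µM in 0.5% DMSO; incubation: 6 h compound treatment, 37 °C; measured by: Steady-Glo luciferase luminescence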
CHOP confirm – confirmation of CHOP induction inhibitors; AID 504437; shares compounds with CHOP inhibitor; inhibition, % at 10 µM; CHO-CHOP promoter luciferase reporter, tunicamycin-induced, luminescence; 2,100 compounds, 45% hits;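 active = mean of three repeat readings of reporter signal inhibition above a set limit, cut at about 70% in these data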
Numbers stand for hits; i = inactive; nt = no result shown. The entries come from a sample that favours hits as a whole.

SMILES | TLR9-MyD88 block | CHOP inhibitor | TLR4 MyD88 comp | NOD2-RIPK2 inh | XBP1 UPR activ | CHOP UPR activ | CHOP confirm
O=C(COC(=O)c1cc(Cl)ccc1O)NCC1CCCO1 (centres undefined) | i | nt | nt | i | i | i | nt
COc1ccc(C(=O)NC(=S)NC(C)(C)C)cc1Br | i | 106 | i | i | i | i | i
O=C(Nc1ccc([N+](=O)[O-])cc1)Nc1ccc(OC(F)F)c(Cl)c1 | i | 106 | i | i | nt | nt | 125
CCOC(=O)c1c(NC(=O)CC2Nc3ccccc3NC2=O)sc(C)c1C (centres undefined) | i | i | i | i | i | i | nt
Cc1cc(Br)ccc1NC(=O)CN(C)C(=O)CN1C(=O)NC(C)(C2CC2)C1=O (centres undefined) | i | nt | nt | i | i | i | nt
Cc1cccc(NC(=O)N2CCC(c3nc4ccccc4o3)CC2)c1 | i | i | i | i | i | i | nt
COc1ccc(C(C)(C)C)cc1NC(=O)CCCN1C(=O)CN(C)C1=O | i | nt | nt | i | i | i | nt
Cc1ccc(-c2cc(C(=O)NCc3cnn(C)c3)c3cc(Br)ccc3n2)cc1 | i | 101 | i | i | i | i | i
O=C(Nc1ccc(OC(F)F)c(Cl)c1)Nc1ccc2c(c1)OCO2 | i | 106 | i | i | i | i | i
Cc1[nH]n(-c2ccccc2)c(=O)c1/C=C1/C=c2ccccc2=N1 | i | 103 | i | i | nt | nt | 78
O=C(Cn1c(COc2ccccc2)nc2ccccc21)Nc1cc(Cl)cc(Cl)c1 | i | 109 | i | i | i | i | i
Cc1cccc(NC(=O)C2(C)CC3c4ccccc4C2c2ccccc23)c1 (centres undefined) | i | 103 | i | i | i | i | i
CCCc1nc(NCc2ccco2)c(C#N)c2c1COC(C)(C)C2 | i | 104.0 | i | i | i | i | i
COc1ccc(-c2nnc(SCC(=O)c3[nH]c(C)c(C(C)=O)c3C)o2)cc1 | i | i | i | i | i | i | nt
CCOc1cccc2cc(-c3nnc(NCc4ccco4)s3)c(=O)oc12 | i | 97 | i | i | i | i | i
Cc1ccccc1/C=N/n1c(-c2cc(-c3ccccc3)n[nH]2)n[nH]c1=S | i | 104 | nt | i | i | i | i
COC(=O)[C@@]12C[C@@H](CC(=O)NCc3cccc4ccccc34)C(=O)N(Cc3ccccc3)C1=CCC(C)(C)C2 | nt | nt | nt | i | nt | nt | nt
CC1(C)CCCN(Cc2c(O)ccc3c(=O)c(-c4nc5ccccc5s4)c(N)oc23)C1 | i | 104 | nt | i | i | i | i
CC(=O)N1C[C@@H](CO)[C@@H](N(C)C(=O)C(C)(C)C)C[C@H]1c1ccccc1 | nt | nt | nt | i | nt | nt | nt
CCOC(=O)CNC(=O)N1CCCC(CCC(=O)NCc2ccc(F)c(F)c2)C1 (centres undefined) | i | i | i | i | i | i | nt
O=C(/C=C/c1cn(CC(O)CN2CCOCC2)c2ccccc12)c1cccs1 (centres undefined) | nt | i | nt | nt | i | i | nt
COc1ccc(-n2nc(C(=O)NCC(=O)NCCN(C)C)c3ccccc3c2=O)cc1 | i | nt | nt | i | i | i | nt
COc1ccc2nc3sc(C(=O)NCc4cccs4)c(N)c3cc2c1 | nt | 102 | i | nt | i | i | i
CCOc1cc(S(=O)(=O)Nc2ccccc2CC)ccc1Cl | i | 102 | i | i | i | i | 77
Cc1ccc(-c2cc(-c3ccc(C)o3)nc(N)c2C#N)cc1 | i | 100.7 | i | i | i | i | i
SMILES | TLR9-MyD88 block | CHOP inhibitor | TLR4 MyD88 comp | NOD2-RIPK2 inh | XBP1 UPR activ | CHOP UPR activ | CHOP confirm
Nc1ccc(N=Nc2ccccc2)c2ccccc12 | i | i | nt | i | i | i | nt
C=CCSc1n[nH]c(-c2ccc(OCCCC)cc2)n1 | i | 106 | i | i | i | i | 97
COC(=O)c1ccc(-c2sc3nc(N4CCOCC4)c4c(c3c2N)CC(C)(C)OC4)o1 | i | 102 | i | i | i | i | i
N#Cc1c(-c2ccccc2F)cc(C2CC2)nc1SCC(=O)c1cccs1 | i | i | i | i | i | i | nt
COc1ccc(/C=N\NC(=O)COc2ccc(C(C)(C)C)cc2)cc1Cn1nc(C)cc1C | i | 110 | i | i | i | i | 104
Cc1ccc(C(=C2C3C=CC2C2C(=O)NC(=O)C32)c2ccc(C)cc2)cc1 (centres undefined) | i | 108 | i | i | i | i | i
S=C(NCCc1ccc(Cl)cc1)Nc1ccc(Cl)cc1Cl | i | 105 | i | i | i | i | 95
CCC1CCCCN1S(=O)(=O)c1ccc(C(=O)Nc2nnc(-c3ccccc3Cl)o2)cc1 (centres undefined) | i | 107 | i | i | i | i | 102
CCOc1ccc(C(=O)C(CCC(CN(C)C)C(=O)c2ccc(OCC)cc2)CN(C)C)cc1 (centres undefined) | i | 106 | i | 40 | nt | nt | 76
O=C(Nc1ccccc1Cl)c1ccccc1Oc1ccc(C(F)(F)F)cc1[N+](=O)[O-] | i | 105 | i | i | i | i | 81
Cc1ccc(NC(=O)c2cc(S(=O)(=O)N3CCOCC3)c(Br)s2)cc1 | i | i | i | i | i | i | nt
CCCCOc1ccc(C(=O)C(CN2CCOCC2)c2ccccc2)cc1 (centres undefined) | i | nt | i | i | i | i | nt
CC(C)CCN(C(=O)Cc1ccc(Cl)c(Cl)c1)c1c(N)n(Cc2ccccc2)c(=O)[nH]c1=O | i | 103 | i | i | i | i | 108
Cc1cccc2cc3c(N)c(C(=O)Nc4ccc(N5CCOCC5)cc4)sc3nc12 | i | i | i | i | i | i | nt
N#C/C(=C/c1ccc(N2CCCCC2)o1)c1cccc(F)c1 | i | 103.2 | i | i | i | i | i
CCOc1ccc2nc(-c3ccccc3)nc(SCC(=O)Nc3ncc(C)s3)c2c1 | i | 98 | i | i | i | i | i
CC(=O)Nc1ccccc1/C=C/c1ccc2c(C)cc(C)c(O)c2n1 | i | 97 | i | i | i | i | i
CC(C)Cn1c(=O)[nH]c(=O)c2c(C(F)(F)F)cc(-c3ccccc3)nc21 | i | 99 | nt | i | i | i | 100
COc1ccc(CCNC(=O)/C=C/c2ccc(S(=O)(=O)N3CCOCC3)cc2)cc1 | i | nt | nt | i | i | i | nt
COc1ccc(NC(=S)Nc2cc(C)[nH]n2)cc1Cl | i | i | nt | i | i | i | nt
CCS(=O)(=O)N1Cc2ccccc2CC1C(=O)OCC(=O)Nc1ccc(C)cc1 (centres undefined) | i | i | i | i | i | i | nt
NCCCNC(=O)c1cc2ccccc2[nH]1 | i | 107 | i | i | i | i | i
COc1ccc(OC)c(NC(=O)Nc2ccc(Cl)cc2)c1 | i | i | i | i | i | i | nt
